CHRM4 antagonist: blocks acetylcholine activation of human M4 receptor; CHO-hM4 cells, ACh EC80, Fluo-8 calcium fluorescence; inhibition, % at 3 µM; P08173; AID 624125; actives 0.73% (n = 360,000);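 active = inhibition above its plate's cutoff, the mean inhibition of sample wells plus 3 SD, cut at about 27% in these data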;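 also: 0% = acetylcholine EC80 with DMSO and 100% = DMSO without agonist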
M5 ag: agonists of human muscarinic M5 receptor (CHRM5); P08912; activation, % at 3 µM; CHO-K1 hM5 cells, Fluo-8 calcium fluorescence; 0% DMSO wells, 100% maximal acetylcholine response; actives 0.19% (n = 360,000); AID 624037;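 active = activation above the run's mean over test compounds plus 3 SD, cut at about 23% in these data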;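 also: signal is peak over basal fluorescence ratio across the kinetic read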
Target sequence (P08912 whole entry, looked up): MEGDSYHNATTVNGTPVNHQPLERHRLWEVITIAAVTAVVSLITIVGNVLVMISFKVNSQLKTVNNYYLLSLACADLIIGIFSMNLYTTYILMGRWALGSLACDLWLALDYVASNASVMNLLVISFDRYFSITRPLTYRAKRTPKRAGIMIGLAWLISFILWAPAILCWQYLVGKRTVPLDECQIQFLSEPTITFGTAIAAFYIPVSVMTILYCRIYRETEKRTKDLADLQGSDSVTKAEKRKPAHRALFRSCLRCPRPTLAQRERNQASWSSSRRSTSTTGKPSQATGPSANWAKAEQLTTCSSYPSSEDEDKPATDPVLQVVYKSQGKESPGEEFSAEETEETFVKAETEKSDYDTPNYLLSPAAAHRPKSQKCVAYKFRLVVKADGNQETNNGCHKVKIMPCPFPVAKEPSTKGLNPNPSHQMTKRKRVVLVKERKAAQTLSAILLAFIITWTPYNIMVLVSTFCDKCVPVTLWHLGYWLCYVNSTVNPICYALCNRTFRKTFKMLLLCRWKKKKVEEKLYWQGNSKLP
M4 ag: agonists of human muscarinic M4 receptor (CHRM4). CHO-K1 hM4/Gqi5, Fluo-8 calcium fluorescence; vehicle 0%, full acetylcholine response 100%. AID 624127. actives 0.14% (n = 360,000). activation, % at 3 µM;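 active = activation above the run mean over all test wells plus 3 SD, cut at about 32% in these data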;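 also: peak over basal fluorescence ratio per well then scaled between controls; 0% = DMSO wells and 100% = acetylcholine at EC100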
M4 PAM: positive allosteric modulators of human muscarinic M4 receptor | CHO-K1 hM4/Gqi5, Fluo-8 calcium fluorescence, ACh EC20; 0% = ACh EC20, 100% = maximal ACh | activation, % at 3 µM | actives 0.4% (n = 360,000);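 active = activation above its plate's cutoff, the mean activation of sample wells plus 3 SD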
M5 antag: antagonists of human muscarinic M5 receptor (CHRM5); P08912; CHO-hM5 cells, Fluo-8 calcium fluorescence, ACh EC80; inhibition, % at 3 µM; actives 0.59% (n = 360,000); AID 624040;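 active = inhibition above a per-plate cutoff, the mean of that plate's test compounds plus 3 SD, cut at about 27% in these data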;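 also: 0% = acetylcholine EC80 with DMSO and 100% = DMSO without agonist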
M5 PAM: CHRM5 positive allosteric modulation; P08912; CHO-K1 hM5, Fluo-8 calcium, ACh EC20 PAM; 0% = ACh EC20, 100% = ACh EC100; activation, % at 3 µM; actives 0.3% (n = 360,000);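 active = activation above the run cutoff, the mean activation of all test compounds plus 3 SD, cut at about 18% in these data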
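system = human M5 receptor in CHO-K1 cells | compound = one concentration, 3 µM final (nominal) | schedule = Post-acetylcholine fluorescence recording 140 s | signal = Fluo-8 calcium dye fluorescence, kinetic read | benchmarks = low control EC20 acetylcholine (0%), high control EC100 acetylcholine (100%) | repeats = singlicate, one well per test compound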
Numbers without * were called inactive. An excerpt weighted towards active compounds, which were near 1.8% of everything screened.

SMILES	CHRM4 antagonist	M5 ag	M4 ag	M4 PAM	M5 antag	M5 PAM
CC(C)C1S/C(=N/N=C/c2ccco2)NC1=O (configuration not stated)	30*	2	2	2	5	-4
CCCc1cc(=O)[nH]c(SCC(=O)N(C)CC(=O)Nc2ccc(F)cc2)n1	-1	-1	-1	-3	4	0
CCOC(=O)COc1ccc(S(=O)(=O)N2CCN(c3ccccc3F)CC2)cc1	1	4	2	-6	6	-5
NS(=O)(=O)c1ccc(NC(=O)CCC(=O)c2cccs2)cc1	-12	-2	1	-4	2	0
C[N+](C)(C)CCOC(=O)CCC(=O)OCC[N+](C)(C)C	-4	2	1	-6	-1	-3
CCOC(=O)c1cnc2c(C(=O)OC)cccc2c1NCCN1CCOCC1	-1	0	0	10	-4	7
O=C1NC(=S)N/C1=C/c1cccc2ccccc12	-16	-4	0	5	14	-7
CC1Oc2ccccc2N(CC(=O)NC2CC2)C1=O (configuration not stated)	-15	-3	2	-3	10	-2
CC(C)CC(NC=C1C(=O)OC(C)(C)OC1=O)C(=O)O (configuration not stated)	-1	-5	0	21*	-3	0
O=C(Nc1cccnc1)Nc1ccccc1Cl	-5	1	0	9	0	-3
CCCCn1c(N)c(N(CCOC)C(=O)C2CCN(S(=O)(=O)c3ccc(C)cc3)CC2)c(=O)[nH]c1=O	-10	-5	0	7	1	4
c1ccc(CC2CCN(c3ncnc4sccc34)CC2)cc1	20	-1	12	-23	38*	-32
OCC1(Cc2ccccc2)CCCN(Cc2ccc(-c3ccco3)cc2)C1 (configuration not stated)	12	-8	12	-26	13	-9
CCN(CC)c1ccc(/C=C(\C#N)C(=O)c2ccc(Br)cc2)cc1	51*	108*	58*	-10	70*	-18
Cc1ccc(C)c(NC(=O)CN(C)C(C)C(=O)N2CC(C)CC(C)C2)c1 (configuration not stated)	-12	-3	2	16	-21	19*
Nc1nnn(CC(=O)N/N=C/c2ccc(Cl)cc2Cl)n1	-21	1	1	30	-5	-2
Cc1cccc(C)c1NC(=O)c1nc(S(=O)(=O)Cc2ccccc2)ncc1Cl	14	-1	5	-6	3	2
COCCOC(=O)c1c(C)n(C)c2ccc(OC(=O)c3ccccc3F)cc12	-2	2	12	-7	16	-7
NS(=O)(=O)c1ccc(CNC(=O)c2cc(-c3cccs3)nc3ccccc23)cc1	30*	-1	16	-20	16	-16
CC(C)CCNC(=O)c1cc2c(=O)[nH]c3ccccc3c2s1	19	-2	9	26*	18	12
Cc1nc(N)sc1-c1csc(Nc2ccccn2)n1	28*	0	0	1	0	2
CC(CCc1ccccc1)NC(=O)CNC(=S)N(Cc1cccs1)C1CCCC1 (configuration not stated)	-6	-3	-1	2	-2	12
CC(C)N(CC#CCC(O)(c1ccccc1)c1ccccc1)CCO	-5	-11	2	-12	-16	2
CCN(Cc1ccccc1)C(=O)c1ccc(C(=O)N(CC)Cc2ccccc2)cc1	9	-3	5	-6	28*	-9
Cc1nc(NC(=O)c2ccco2)sc1-c1csc(Nc2ccc(Cl)cc2)n1	1	43*	1	5	18	6
SMILES	CHRM4 antagonist	M5 ag	M4 ag	M4 PAM	M5 antag	M5 PAM
CC(C)(C)NC(=O)C(c1cc2ccccc2o1)n1c(=O)c(-c2ccco2)nc2ccccc21 (configuration not stated)	4	1	-2	2	4	-5
O=C(NCc1ccc(F)cc1)C1CCCN(S(=O)(=O)c2cccc3nonc23)C1 (configuration not stated)	-13	3	3	7	-26	20*
COc1ccc(C(CNC(=O)COc2ccc(Cl)c(C)c2)N2CCCCC2)cc1 (configuration not stated)	12	-9	2	-6	-11	1
COC(=O)C1(c2ccccc2)NC(c2cccs2)C2C(=O)N(c3ccccc3)C(=O)C21 (configuration not stated)	-20	53*	18	16	-11	-3
NC(=O)c1ccc[n+]([C@H]2O[C@@H](COP(=O)([O-])OP(=O)(O)OC[C@H]3O[C@@H](n4cnc5c(N)ncnc54)[C@H](O)[C@@H]3O)[C@H](O)[C@@H]2O)c1	0	25*	80*	-2	0	-7
COc1ccc(C(=O)/C=C/C(=O)N(CC(=O)NC2CCCCC2)CC2CCCO2)c(O)c1 (configuration not stated)	29*	17	6	-8	14	7
CN(C)c1ccc(/C=C/c2ccc3ccccc3n2)cc1	4	4	6	-1	18	-4
CN1CCN(CC#CCC(O)(c2ccccc2)C2CCCC2)CC1 (configuration not stated)	3	-8	1	-13	6	-11
CCCCN(C)c1c(C)nc2ccc(C(=O)NCCOc3ccc(OC)cc3)cn12	10	0	12	-9	29*	-24
CCN(CC)CCC#CC(O)(c1ccccc1)C1CCCCC1 (configuration not stated)	94*	-10	3	-25	98*	-17
Nc1ccc(O)c(-c2nc3ccccc3s2)c1	4	-1	0	-2	5	-4
CCOc1cccc(-c2c(C(=O)N/N=C/c3ccc(Br)cc3)nnn2-c2nonc2N)c1	-1	18	9	15	1	18*
COc1ccc(C)cc1S(=O)(=O)Nc1ccc2c(c1)OCCO2	4	-1	2	-1	0	-8
CC1(c2ccc(OC(F)F)cc2)NC(=O)N(CC(=O)c2ccc3c(c2)OCO3)C1=O (configuration not stated)	-8	42*	40*	-8	5	-21
COc1ccccc1-c1cnc(C(O)c2c(C)cc(C)cc2C)[nH]1 (configuration not stated)	11	0	2	0	-3	0
CC1(C)CC(NS(=O)(=O)c2ccc3ccccc3c2)CC(C)(C)N1	-19	-2	4	3	-10	18*
COCCN(C)Cc1nc(C(c2ccccc2)c2ccccc2)no1	2	-14	-1	0	4	5
CC[C@@]1(C(=O)OC)N[C@H](CN(C)C(=O)NC(C)C)[C@@H]2C(=O)N(C)C(=O)[C@@H]21	-11	1	0	0	-3	-4

Screening results: PubChem, The Scripps Research Institute Molecular Screening Center
